Measured values reported in article PMC6400523 (The Journal of General Physiology, 2019).

How the values were obtained:
rat ASCT2 = molecular target: T1, rat ASCT2 (Rattus norvegicus, UniProt D3ZJ25); assay type: cell-based; settings: for Behaviour in anion current assay (inhibitor / substrate): rASCT2, direction of induced current
T1 sequence (D3ZJ25 1-555): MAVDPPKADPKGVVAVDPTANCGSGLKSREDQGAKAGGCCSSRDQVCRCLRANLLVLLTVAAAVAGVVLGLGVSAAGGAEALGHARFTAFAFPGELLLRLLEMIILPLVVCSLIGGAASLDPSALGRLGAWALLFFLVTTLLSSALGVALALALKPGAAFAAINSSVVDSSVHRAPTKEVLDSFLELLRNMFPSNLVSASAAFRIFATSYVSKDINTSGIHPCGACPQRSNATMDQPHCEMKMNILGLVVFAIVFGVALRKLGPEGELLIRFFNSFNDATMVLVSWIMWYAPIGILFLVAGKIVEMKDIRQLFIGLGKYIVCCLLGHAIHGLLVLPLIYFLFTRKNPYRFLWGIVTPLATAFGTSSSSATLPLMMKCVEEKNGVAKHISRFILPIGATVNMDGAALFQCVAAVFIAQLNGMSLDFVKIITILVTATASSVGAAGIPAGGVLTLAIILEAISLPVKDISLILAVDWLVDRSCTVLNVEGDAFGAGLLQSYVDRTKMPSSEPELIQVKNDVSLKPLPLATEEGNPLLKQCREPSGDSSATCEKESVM
Summary of the method: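 HEK293 cells cotransfected with rASCT2 and YFP cDNA; whole-cell recording 24–30 h later at 0 mV. External 140 mM NaCl, 2 mM MgCl2, 2 mM CaCl2, 10 mM HEPES pH 7.40; NaSCN pipette solution with 10 mM alanine. 1 mM L-alanine control; outward current = leak inhibition. Ki from Michaelis–Menten-like fit, including varied alanine; Imax from 1 mM response and Km. ≥4 repeats.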

hASCT2 = molecular target: T2, hASCT2 (Homo sapiens, UniProt Q15758); assay: Current recording in HEK293 cells expressing human ASCT2; assay type: cell-based
T2 sequence (Q15758 1-541): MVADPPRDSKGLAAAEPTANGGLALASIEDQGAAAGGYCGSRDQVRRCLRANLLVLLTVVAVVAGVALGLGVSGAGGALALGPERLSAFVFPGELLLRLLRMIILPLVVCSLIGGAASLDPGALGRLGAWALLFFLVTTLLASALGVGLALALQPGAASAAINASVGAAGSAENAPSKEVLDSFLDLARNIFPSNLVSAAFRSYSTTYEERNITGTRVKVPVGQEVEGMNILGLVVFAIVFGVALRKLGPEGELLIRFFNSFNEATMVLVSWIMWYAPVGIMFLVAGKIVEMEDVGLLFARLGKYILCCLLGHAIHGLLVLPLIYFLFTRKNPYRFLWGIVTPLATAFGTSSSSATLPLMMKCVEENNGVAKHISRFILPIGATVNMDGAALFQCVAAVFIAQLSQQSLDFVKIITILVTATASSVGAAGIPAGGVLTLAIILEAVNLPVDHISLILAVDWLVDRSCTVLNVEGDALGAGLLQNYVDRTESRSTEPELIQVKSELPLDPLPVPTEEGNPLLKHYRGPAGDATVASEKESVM

For `NC[C@H](N)C(=O)O` [Compound 1, L-2,3-diaminopropionic acid], the “Behaviour in anion current assay (inhibitor / substrate)” value (rat ASCT2) was “properties of a transported substrate”.

With “4-fluorobenzene sulfonamide [Compound 9b]” the “Imax, maximum current at saturating concentration” value (rat ASCT2; rASCT2, compared with current induced by 1 mM alanine) was “highest outward current”.

For `C[C@H](N)C(=O)O` [alanine, L-alanine], the “Current for saturating alanine in hASCT2” value (hASCT2) was less than 20 pA.

For `CS(N)(=O)=O` [Compound 2b, methanesulfonamide], the “Behaviour in anion current assay (inhibitor / substrate)” value (rat ASCT2) was “borderline substrate-like properties”.
